# Screening data as filed in PubChem.
# A selection: hits, their analogues and other compounds. The true share with any hit is near 4.8%.
# APP 5'UTR act = APP 5'UTR luciferase reporter activation; SH-SY5Y APP 5'UTR luciferase reporter, luminescence; zero percent = DMSO vehicle wells; activation, % at 2 µM; 190,000 tested, 1% active;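 active = activation above a set limit, based on mean plus 3 SD of controls, cut at about 140% in these data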
# FLuc act counter = affects firefly luciferase, flagging false hits in luciferase stimulation screens | P08659 | ATPlite luciferase biochemical, luminescence, 10 min; 0 = ATP-free wells, 1 = DMSO control | activation factor at 10 µM | 200,000 tested, under 10 active | AID 1027;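 active = luciferase activation factor, scaled between plate controls, of at least 2 with compound at 10 µM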
# Target sequence (P08659 whole entry, looked up): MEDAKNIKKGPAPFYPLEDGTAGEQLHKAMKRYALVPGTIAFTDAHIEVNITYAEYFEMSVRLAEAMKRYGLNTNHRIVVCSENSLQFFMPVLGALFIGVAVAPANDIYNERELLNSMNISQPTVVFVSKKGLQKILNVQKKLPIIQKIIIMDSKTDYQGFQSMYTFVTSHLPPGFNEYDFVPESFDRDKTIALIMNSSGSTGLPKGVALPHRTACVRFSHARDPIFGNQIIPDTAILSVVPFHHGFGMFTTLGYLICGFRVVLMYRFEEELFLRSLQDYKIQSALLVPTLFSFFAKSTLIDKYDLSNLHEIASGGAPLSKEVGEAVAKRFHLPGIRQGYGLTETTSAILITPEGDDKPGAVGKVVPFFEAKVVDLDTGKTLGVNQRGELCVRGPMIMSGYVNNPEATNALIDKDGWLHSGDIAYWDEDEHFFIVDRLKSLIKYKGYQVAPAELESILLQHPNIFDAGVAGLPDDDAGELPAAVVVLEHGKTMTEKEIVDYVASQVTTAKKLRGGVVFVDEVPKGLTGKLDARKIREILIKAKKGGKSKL
#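 test system = cell-free luciferase reagent | medium = PBS as buffer for the ATP substrate | dosing = test compounds dosed from 2 mM stocks in 100% DMSO | incubation = 10 min at ambient temperature | detection = luminescence measurement of luciferase light output | benchmarks = low control with PBS replacing ATP, high control enzyme plus ATP without compound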
# STAT1 act = STAT1 signaling activation | AID 932 | activation (% of control), % at 5.5 µM | 200,000 tested, 2.6% active | NIH 3T3 STAT1-luciferase reporter, IFN-gamma, luminescence; 100% = IFN-gamma alone, no compound;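 active = activation above the screen-wide mean activation plus 3 SD, cut at about 130% in these data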;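 also: raw ratio to IFN-gamma control signal so 100% means no change and 0% no light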
# FLuc inh counter = inhibits firefly luciferase, flagging false hits in luciferase inhibition screens. P08659. ATPLite firefly luciferase biochemical luminescence, 10 min. inhibition, % at 10 µM. 200,000 tested, 1.5% active;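 active = inhibition above about 50% when tested at 10 µM, limit read from the data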
# APP 5UTR inh = APP translation inhibition | SH-SY5Y APP 5'UTR-luciferase reporter, luminescence | inhibition, % at 2 µM | 190,000 tested, 0.82% active | AID 1285;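 active = inhibition above a set limit, derived from the sample mean plus 3 SD, cut at about 45% in these data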
# NF-kB neuron act = raises NF-kB expression in human neuronal cells. NF-kB reporter expression; stronger effect = higher value. fold change at 12.5 µM. 190,000 tested, 1.6% active; in the data active = fold change above about 3.3
# * marks the source's active call; other numbers are inactive results; · = no result given.
SMILES,APP 5'UTR act,FLuc act counter,STAT1 act,FLuc inh counter,APP 5UTR inh,NF-kB neuron act
Cc1cnc(C(=O)Nc2ccccc2-c2nnn(CC(=O)NC3CCCC3)n2)cn1,-4.2,1,100.6,-3.5,4.2,1.08
O=C(Nc1nnc(-c2ccco2)s1)C1CCCCC1,108.0,1,144.3*,3.5,-108.0,1.54
CCn1c(N2CCN(C(=S)Nc3ccc(OC)cc3)CC2)nc2ccccc21,-6.7,1,94.3,-4.8,6.7,0.89
Cc1ccc2cc(/C=N/Nc3nc4ccccc4[nH]3)c(Cl)nc2c1,86.5,0.1,94.5,94.3*,-86.5,1.87
O=C(O)c1cccc(COc2ccc(CO)cc2Cl)c1,·,0.2,·,84.8*,·,0.94
Nc1n[nH]c(=S)n1/N=C1/C(=O)Nc2ccccc21,21.3,0.3,103.3,69.9*,-21.3,1.24
CCOC(=O)C1=C(CSc2nc(-c3ccccc3)ccc2C#N)OC(N)=C(C#N)C1c1ccccc1 (configuration not stated),75.6,1.1,102.3,-8.4,-75.6,1.94
CC(/C=N/NC(=O)c1cc(-c2ccccc2)nc2ccccc12)=C\c1ccco1,-84.7,1,94.8,-3.4,84.7*,1.21
C/C(=N\NC(=O)c1ccccc1C)c1ccc(NC(=O)c2cccs2)cc1,94.8,1,116.4,-2.1,-94.8,1.09
C=CCNc1nc(-c2sc(NC(C)=O)nc2C)cs1,9.8,1,123.4,-2.0,-9.8,1.38
N/C(=N\O)c1ccc(NC(=O)c2cccs2)cc1,50.7,0.7,130.2*,27.7,-50.7,2.26
Cc1nc(NC(=S)Nc2ccccc2)sc1C,140.4*,0.8,124.3,24.5,-140.4,4.75*
Cc1ccc(-n2c(C)cc(C)c(C#N)c2=O)cc1Cl,-62.1,1.1,93.2,-6.5,62.1*,0.98
O=c1c(-c2ccc3c(c2)OCCO3)coc2cc(O)cc(O)c12,144.7*,0.4,119.3,62.4*,-144.7,5.84*
CCOc1ccc(-c2ccc(SC)nn2)cc1,77.1,0,24.7,96.3*,-77.1,2.03
Cc1cc(C(=O)Nc2nnc(C3CCCCC3)s2)no1,4.3,0.9,99.8,8.9,-4.3,1.26
CCN(CC)S(=O)(=O)c1cccc(C(=O)NC(C)C(c2cccs2)N2CCCC2)c1 (configuration not stated),4.8,1.1,93.8,-7.4,-4.8,1.35
Cc1ccc(NC(=O)c2ccc(OC(=O)c3cc4ccccc4o3)cc2)cc1,38.3,1,134.5*,-2.5,-38.3,1.87
Nc1ccc(-c2nc3ccc(C(=O)O)cc3s2)cc1,-67.3,0.2,19.9,75.9*,67.3*,9.23*
COc1cccc(C=Nc2ccc3c(c2)OCCO3)c1O,-13.9,0,101.3,96.0*,13.9,0.8
Fc1cccc(C2NN=C(c3ccccc3)S2)c1 (configuration not stated),182.5*,0.3,163.4*,67.4*,-182.5,8.98*
Cn1cccc1/C=N/NC(=O)c1cc(-c2cccs2)nc2ccccc12,-46.7,1,100.3,2.0,46.7*,1.04
CC(=O)COc1ccc2c3c(c(=O)oc2c1)CCCC3,-2.5,1,107.7,-2.4,2.5,1.66
CCOc1cccc(OCCOc2ccc(C(=O)c3ccccc3)cc2)c1,-6.2,1,105.4,-3.3,6.2,0.94
O=c1c2ccccc2cnn1-c1nc2ccccc2[nH]1,-69.3,0,11.9,97.6*,69.3*,0.22
SMILES,APP 5'UTR act,FLuc act counter,STAT1 act,FLuc inh counter,APP 5UTR inh,NF-kB neuron act
N#C/C(=C/c1ccc(N2CCOCC2)o1)c1ccc(Br)cc1,-9.8,1,114.7,2.0,9.8,2.04
N#Cc1ccc(CO/N=C/c2ccccc2)cc1,28.6,0.9,120.4,5.4,-28.6,1.75
Cc1ccc2cc(/C=N/NC(=O)c3ccc(F)cc3)c(Cl)nc2c1,8.0,1,100.6,-0.1,-8.0,1.01
COc1cccc(C(=O)COC(=O)c2ccc(NC(C)=O)cc2)c1,-3.9,1,110.1,0.4,3.9,1.03
Cc1ccc(S(=O)(=O)N2CCOCC2)cc1NC(=O)COC(=O)CNC(=O)c1ccc(Oc2ccccc2)cc1,16.1,0.3,100.0,73.0*,-16.1,0.91
CCC(=O)Nc1ccc2c(c1)nc1n2CCSC1,-0.9,1,108.0,-3.1,0.9,1.15
O=c1cc(-c2ccccc2)[nH]n1-c1nc2ccccc2[nH]1,6.7,0.8,112.6,19.1,-6.7,1.07
Cc1ccc(/C=N/c2sc3c(c2C(N)=O)CCCC3)o1,92.1,0.7,146.0*,26.8,-92.1,2.04
COc1ccc(C(=O)OCC(=O)NCc2ccccc2)c(OC)c1OC,21.8,1.1,102.7,-5.1,-21.8,1.14
Fc1cccc(NC(=S)Nc2cccnc2)c1,18.8,1,96.8,-4.7,-18.8,0.86
CC1=NC(=O)C(N=Nc2cccc(C(=O)O)c2)N1c1ccccc1 (configuration not stated),86.6,0.5,73.5,54.0*,-86.6,9.47*
CCN(CC)S(=O)(=O)c1cccc(C(=O)N/N=C(\C)c2cccs2)c1,111.8,0.5,128.7*,47.1,-111.8,2.84
CCOc1ccc(OCc2cccc(C(=O)N3CCCCCC3)c2)cc1,113.4,0.3,34.2,66.6*,-113.4,2.45
Cc1nnc(Oc2ccccc2)c2ccccc12,25.8,1,110.7,4.4,-25.8,1.79
COc1cccc(NC(=O)CSC2=C(C#N)C(c3ccco3)C3=C(CCCC3=O)N2)c1 (configuration not stated),-7.5,1,99.9,1.4,7.5,1.62
COc1ccc(C(=O)O/N=C2\CCS(=O)(=O)c3sccc32)cc1,14.4,0.7,110.9,30.1,-14.4,1.89
O=C(CCCOc1ccccc1)N1CCN(c2ccccn2)CC1,152.6*,1,129.3*,1.4,-152.6,2.87
NC(=O)COC(=O)CSc1ccc2ccccc2c1,8.5,1,103.0,4.7,-8.5,1.13
O=C(CCc1nnc(-c2ccsc2)o1)N1CCc2c(Cl)cccc2C1,41.7,1,129.2*,-4.2,-41.7,2.22
O=C(NC(=S)Nc1ccccc1[N+](=O)[O-])c1ccco1,-18.1,0.8,97.2,21.3,18.1,1.72
CCc1ccc(OCc2nc(-c3ccccn3)no2)c(Br)c1,181.0*,0.5,99.8,54.6*,-181.0,3.16
O=C(c1cnsn1)N1CCC(CO)(Cc2cccc(F)c2)CC1,55.6,1,133.3*,-0.8,-55.6,·
c1ccc(-c2cn3c(n2)-c2ccccc2C3)cc1,152.3*,0.1,114.7,87.2*,-152.3,3.89*
COc1ccc(C(=O)Nc2ccc3c(c2)nc2n3CCSC2)cc1,82.0,0.3,124.7,65.7*,-82.0,0.95
O=C(c1ccc(S(=O)(=O)c2ccc(Cl)cc2)cc1)N1CCOCC1,1.7,1.1,97.3,-8.1,-1.7,1.05
CCOC(=O)c1sc(-c2ccccc2)cc1NC(=O)Nc1ccccc1,3.1,1,99.3,2.6,-3.1,0.84
